High-throughput results: PubChem BioAssay, Broad Institute
The list is not random: actives were taken first. Their share in the collection is about 3.1%.
Calb FLC = C. albicans growth inhibition with fluconazole, primary screen, CaCi-2 strain, Alamar Blue fluorescence; C. albicans CaCi-2 (fluconazole-resistant clinical isolate) + fluconazole, 48 h; growth inhibition, % (no concentration beside the values); 0.57% of 300,000 active;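 active = growth inhibition above about 58% in most replicates, limit read from the data, passing the limit was not always enough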;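 also: all wells also contain fluconazole at 8 µg/ml as a sub-toxic cotreatment; 0% = median of DMSO wells and 100% = median of geldanamycin control wells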
HIF activator = HIF pathway transcriptional activators, primary screen, cell-based, U2OS HRE-luciferase, luminescence. U2OS HRE-luciferase reporter; normalized: DMSO 0%, desferrioxamine 100%. activation, % at 7.5 µM (by protocol). 0.32% of 300,000 active;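 active = mean activation of at least 10% of the iron chelator positive control signal, with at least half of replicates also reaching 10%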
PolyA inh = polyadenylation inhibitors in yeast reporter cells, primary screen, luminescence, S. cerevisiae; S. cerevisiae SKY197-pL101 polyadenylation reporter, beta-gal luminescence; efflux-impaired pdr1/pdr3 knockout yeast; score 100 = 6 SD above DMSO; activity score, % at 12 µM; 0.02% of 300,000 active; AID 1875, 2009;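 active = lowest replicate activity score at least 50, where 100 means six control SD above control mean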;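 also: yeast exposed to compound for 9 h at 30 °C; higher score means more reporter readthrough which indicates perturbed polyadenylation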
T cruzi inh = inhibitors of intracellular T. cruzi growth, primary screen, luminescence, NIH3T3 host cells; 1.4% of 300,000 active; inhibition, % (no concentration beside the values); T. cruzi beta-gal in NIH3T3, 90 h; AID 1885, 2009;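 active = mean inhibition across valid replicates above about 55%, limit read from the data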;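 also: signal also drops with host cell toxicity which is not excluded here; 0% = plate median of DMSO wells and 100% = zero luminescence signal; higher percent means less beta-gal luminescence so fewer parasites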
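System – NIH/3T3 host cells with β-galactosidase reporter T. cruzi · Doses – single 50 nL compound addition per well in DMSO · Reagent – 5000 T. cruzi trypomastigotes/well · Medium – Low-serum DMEM with 2% FBS · Timing – ≥90 h infection period, 3 h prior cell attachment · Evaluation – parasite load inhibition, % · Technique – GalScreen luminescence, 60 min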
Beta cell apopt = inhibitors of cytokine-induced beta cell apoptosis, primary screen, luminescence. AID 435005, 2010. 0.8% of 300,000 active. INS-1E cytokine-induced death, ATP luminescence, 48 h; percent of positive-control rescue, neutral wells zero. protection from apoptosis, % (no concentration beside the values);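 active = Every replicate reaches about 75%, or at least half do and their mean reaches it too, limit read from the data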;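 also: 0% = cytokine-treated negative control wells and 100% = positive control rescue; higher means more ATP so stronger rescue from cytokine killing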
CSC inhib = cancer stem cell viability inhibitors, primary screen, luminescence; inhibition, % at 7.5 µM; AID 2717, 2010; 1.1% of 300,000 active; cancer stem cell-like cells viability; in the data active = inhibition above about 75%; tested in HMLE shEcad cells
The depositor's hits bear a star; ? = inconclusive; nt = not tested or not shown.

SMILES	Calb FLC	HIF activator	PolyA inh	T cruzi inh	Beta cell apopt	CSC inhib
CCCNC(=O)c1ccc2c(=O)c(O)c(-c3ccc(C)cc3)[nH]c2c1	-5	2	7	-20	82*	39
COc1ccc(-c2noc(-c3ccccc3-c3ccccc3)n2)cc1OC	0	-2	7	27	5	80*
Cc1ccc(-n2c(C)cc(/C([O-])=C(/C(=S)Nc3ccc(F)c(Cl)c3)[n+]3ccccc3)c2C)cc1	110*	-2	-11	29	nt	-2
C/C(=N\NC(=O)c1ccc(NS(=O)(=O)c2cccs2)cc1)c1ccccn1	-13	0	-5	9	86*	64
CC(C(=O)Nc1ccccc1C(=O)O)n1c(C(F)(F)F)nc2ccccc21 (stereo unspecified)	-4	0	8	71*	2	-3
CCSc1ccc(NC(=O)c2cccnc2)cc1	nt	3	5	10	104*	-5
CC1(C)CC[C@]2(C(=O)O[C@@H]3O[C@H](CO)[C@@H](O)[C@H](O)[C@H]3O)CC[C@]3(C)C(=CCC4[C@@]5(C)CC[C@H](O[C@@H]6O[C@H](C(=O)O)[C@@H](O[C@H]7OC[C@@H](O)[C@@H](O)[C@@H]7O)[C@H](O)[C@H]6O)C(C)(C)C5CC[C@]43C)[C@@H]2C1 (stereo partly specified)	nt	nt	nt	nt	3	-11
CCCCC[C@@H]1C=C(C(=O)O)[C@H](c2ccc(Cl)c(Cl)c2)N1S(=O)(=O)c1ccc(C)cc1	nt	nt	nt	nt	-1	98*
COC(=O)C(=O)C/C(=N/Nc1ncnc2ccccc12)c1ccc(Cl)cc1	0	0	10	-5	2	0
CC1CCN(S(=O)(=O)c2ccc3c4c2CC(=O)N4CC(C)S3)CC1 (stereo unspecified)	-6	187*	-11	-16	nt	6
CCOC(=O)c1ccccc1NC(=O)c1cccc([N+](=O)[O-])c1	108*	0	-36	8	3	-10
CC(O)CNCCCOc1ccc(Cl)cc1C(C)(C)C (stereo unspecified)	-4	-1	19	26	9	6
O=C(O)c1ccc(N=N/C(=N\Nc2ccc(C(=O)O)cc2)c2ccccc2)cc1	1	-2	1	-3	19	15
Cc1ccc(S(=O)(=O)NC23CC4CC(CC(C4)C2)C3)cc1	nt	nt	nt	nt	4	nt
Cc1ccnc(SCC(=O)c2ccc(Br)cc2)c1C#N	5	2	-31	74*	0	nt
Cc1ccc(OCC(=O)N2N=C(c3ccc(Cl)cc3)CC2c2ccco2)c([N+](=O)[O-])n1 (stereo unspecified)	-11	-1	1	26	5	-4
CCn1c2ccccc2c2cc(NC(=O)C(C)C)ccc21	96*	0	8	21	5	20
COc1ccc(-c2nc(CN3CCN(c4cc(C)nc(C)c4)CC3)c(C)o2)c2ccccc12	84*	-5	-2	36	21	-12
CS(=O)(=O)c1sc(C#N)c2c1C(=O)CC(c1ccccc1)C2 (stereo unspecified)	0	-4	-77	39	39*	110*
CCN1CCN(CCCOc2ccc(Cl)cc2Br)CC1	2	0	15	57*	4	57
COc1ccccc1C(=O)Nc1nc2ccccc2s1	-12	-18	-8	-10	46	105*
Oc1cc2c(cc1CN1CCc3ccccc3C1)OCO2	-11	1	0	-12	-9	-1
C/C(=N\NC(=O)c1nnn(-c2nonc2N)c1CN1CCc2ccccc21)c1ccccc1O	-27	1	-2	46	92*	91*
O=C(CSc1nnc(CNC(=O)c2cccs2)o1)Nc1ccccc1C(F)(F)F	-1	1	3	18	-4	-14
CCN(CC)S(=O)(=O)c1ccc(N2CCN(C)CC2)c(NC(=O)COc2ccc(F)cc2Cl)c1	-2	0	7	59*	nt	-3
SMILES	Calb FLC	HIF activator	PolyA inh	T cruzi inh	Beta cell apopt	CSC inhib
c1ccc(CN2CCCC3(CCCN(Cc4nc(CC5CC5)no4)C3)C2)cc1 (stereo unspecified)	-5	0	13	54	-4	23
CCCn1c(=N)n(CC(=O)C(C)(C)C)c2ccccc21	16	0	11	7	4	-3
Cc1ccc(S(=O)(=O)c2cc3ccccc3nc2N)cc1	-9	-1	-6	17	-3	-3
CC(CN1CCN(C)CC1)OC(=O)c1ccc(Cl)cc1 (stereo unspecified)	13	-38	20	59*	-1	48
CCCc1cc(=O)[nH]c(SCC(=O)Nc2ccc(Br)cc2Br)n1	60*	0	-3	-8	-4	-6
O=[N+]([O-])c1ccc(-n2cnc3ccccc32)c([N+](=O)[O-])c1	-2	0	-15	71*	118*	-6
O=C(NCCN1CCN(C(=O)c2ccc([N+](=O)[O-])cc2)CC1)C(=O)Nc1ccc(F)cc1	4	0	-2	0	nt	-6
COc1ccc2c(-c3ccccc3)cc(SCC(=O)NC3CCS(=O)(=O)C3)nc2c1 (stereo unspecified)	?	0	-9	13	1	-4
O=C(Nc1cccc(Cl)c1)Nc1cc(S(=O)(=O)N2CCCCC2)ccc1Cl	-18	0	-12	55*	51	87*
Cn1nc(C(C)(C)C)cc1C(=O)NCc1ccc2c(c1)OCO2	-13	1	-3	18	117*	-10
COc1ccc(-n2nc(C(=O)NCC(=O)N3CCCC3)c3ccccc3c2=O)c(OC)c1	-1	0	-10	-10	3	7
O=C1CCC(C(=O)N2CCC(CO)CC2)CN1Cc1ccc(Cl)cc1 (stereo unspecified)	-11	0	27	-14	nt	-15
O=C(COc1ccccc1Cl)Nc1nc(-c2ccncc2)cs1	nt	nt	nt	nt	1	1
CCCCCn1c(N2CCC(Cc3ccccc3)CC2)nc2c1c(=O)[nH]c(=O)n2C	-10	0	18	57*	20	118*
C=C(CC[C@@H](O)C(C)(C)O)[C@H]1CC[C@]2(C)[C@@H]1CCC1[C@@]3(C)CC[C@H](O)C(C)(C)C3CC[C@]12C (stereo partly specified)	nt	nt	nt	nt	-2	?
CC(C)N1C(=O)/C(=C\c2nc3ccccc3c(=O)n2-c2ccccc2)c2ccccc21	-5	0	-7	71*	4	75*
CC1CN(C(=O)COc2coc(CN3CCc4ccccc4C3)cc2=O)CC(C)O1 (stereo unspecified)	5	0	-18	-10	nt	-16
O=C1C(Cc2ccccc2)Nc2ncnc(N3CCCCC3)c2N1Cc1ccc(Cl)cc1 (stereo unspecified)	-1	5	7	33	nt	4
COc1cc(C2C(C#N)=C(C)NC(C)=C2C#N)cc(OC)c1OC	-9	-1	18	13	-3	-8
O=C(NC12CC3CC(CC(C3)C1)C2)c1ccc(N2CCNCC2)c([N+](=O)[O-])c1	-1	0	-7	15	10	48
CCOCCN(C(=O)c1ccccc1Cl)c1ccccc1	-2	0	-10	-5	-2	-5
